Measurements published in ChEMBL document CHEMBL1140737, “Discovery of novel agonists and antagonists of the free fatty acid receptor 1 (FFAR1) using virtual screening” (J Med Chem, 2008).
Activity calls are given as the source filed them. No cut-off for these calls is given here.

Experiments:
[1] = biological target: T1, Free fatty acid receptor 1 (Homo sapiens, UniProt O14842); assay: Antagonist activity at FFAR1 expressed in HEK-EM293 cells assessed as inhibition calcium influx by FLIPR assay; format: functional, cell-based, HEK293
[2] = biological target: T1, Free fatty acid receptor 1; assay: Antagonist activity at FFAR1 expressed in HEK-EM293 cells assessed as linoleic acid-stimulated calcium influx after 30 mins by FLIPR assay; format: functional, cell-based; details: HEK293
[3] = Antagonist activity at TRH receptor 1 expressed in HEK-EM293 cells assessed as inhibition of thyrotropin-releasing hormone-stimulated calcium influx at 30 uM by FLIPR assay; format: functional; details: HEK293
Method in brief: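 HEK-EM 293 cells stably expressing TRH-R1, grown with 200 µg/mL hygromycin and loaded with Calcium4. Pre-incubated with compound, up to 30 µM, then stimulated with TRH. Inhibition of the FLIPR calcium response measured.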

[4] = biological target: T1, Free fatty acid receptor 1; assay: Agonist activity at FFAR1 expressed in HEK-EM293 cells assessed as calcium influx by FLIPR assay; format: functional, cell-based; details: for Activity: HEK293
[5] = biological target: T1, Free fatty acid receptor 1; assay: Activity at FFAR1 expressed in HEK-EM293 cells assessed as calcium influx relative to GW-9508 by FLIPR assay; format: functional, cell-based; parameters: concentration or dose not given beside the values; details: HEK293
[6] = biological target: Free fatty acid receptor 1 (Homo sapiens, UniProt O14842, R183A); assay: Activity at FFAR1 R183A mutant expressed in HEK-EM293 cells assessed as calcium influx by FLIPR assay; format: functional, cell-based, HEK293
Method in brief: (§1)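 Mutant or wild-type FFAR1 cDNA transiently transfected (lipofectamine LTX/PLUS) into HEK-EM 293 cells. Cells seeded at 60 000/well one day before, then loaded with Calcium4 dye in HEPES (20 mM)-buffered HBSS. Intracellular calcium flux read by FLIPR after agonist addition; EC50 from concentration-response curves.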

[7] = biological target: Free fatty acid receptor 1 (Homo sapiens, UniProt O14842, H86F); assay: Activity at FFAR1 H86F mutant expressed in HEK-EM293 cells assessed as calcium influx by FLIPR assay; format: functional, cell-based, HEK293; method in brief: as §1
[8] = biological target: Free fatty acid receptor 1 (Homo sapiens, UniProt O14842, H137F); assay: Activity at FFAR1 H137F mutant expressed in HEK-EM293 cells assessed as calcium influx by FLIPR assay; format: functional, cell-based, HEK293; method in brief: as §1
[9] = biological target: Free fatty acid receptor 1 (Homo sapiens, UniProt O14842, L186F); assay: Activity at FFAR1 L186F mutant expressed in HEK-EM293 cells assessed as calcium influx by FLIPR assay; format: functional, cell-based, HEK293; method in brief: as §1
[10] = biological target: Free fatty acid receptor 1 (Homo sapiens, UniProt O14842, N244A); assay: Activity at FFAR1 N244A mutant expressed in HEK-EM293 cells assessed as calcium influx by FLIPR assay; format: functional, cell-based, HEK293; method in brief: as §1
[11] = biological target: T1, Free fatty acid receptor 1; assay: Activity at FFAR1 expressed in HEK-EM293 cells assessed as calcium influx by FLIPR assay; format: functional, cell-based, HEK293

T1 sequence (O14842 whole entry): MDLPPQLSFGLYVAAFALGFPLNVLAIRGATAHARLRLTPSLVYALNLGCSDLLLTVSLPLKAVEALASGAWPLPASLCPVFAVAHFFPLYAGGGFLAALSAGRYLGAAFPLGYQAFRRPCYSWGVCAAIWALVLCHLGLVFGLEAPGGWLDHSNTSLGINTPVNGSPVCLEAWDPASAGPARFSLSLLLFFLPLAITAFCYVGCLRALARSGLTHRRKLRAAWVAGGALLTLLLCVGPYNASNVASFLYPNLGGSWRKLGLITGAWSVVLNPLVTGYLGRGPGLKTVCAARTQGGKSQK
Free fatty acid receptor 1 (Homo sapiens, UniProt O14842, N244A), sequence (O14842 whole entry N244A): as the sequence (O14842 whole entry) above, with N244A counted along it
Free fatty acid receptor 1 (Homo sapiens, UniProt O14842, L186F), sequence (O14842 whole entry L186F): as the sequence (O14842 whole entry) above, with L186F counted along it
Free fatty acid receptor 1 (Homo sapiens, UniProt O14842, H86F), sequence (O14842 whole entry H86F): as the sequence (O14842 whole entry) above, with H86F counted along it
Free fatty acid receptor 1 (Homo sapiens, UniProt O14842, R183A), sequence (O14842 whole entry R183A): as the sequence (O14842 whole entry) above, with R183A counted along it
Free fatty acid receptor 1 (Homo sapiens, UniProt O14842, H137F), sequence (O14842 whole entry H137F): as the sequence (O14842 whole entry) above, with H137F counted along it

| Structure (SMILES) | Activity [4] | Activity [5] [%] | EC50 [4] [µM] | other results |
| --- | --- | --- | --- | --- |
| O=C(Nc1ccccc1)c1cccc(Oc2ccc([N+](=O)[O-])cc2)c1 | – | – | – | IC50 [1]: 5.3 µM |
| O=C(NCc1cccc(Oc2ccccc2)c1)c1ccc([N+](=O)[O-])cc1 | – | – | – | IC50 [1]: 2.8 µM; Activity [2]: Active; inhibition at 30 µM [3]: 30% |
| O=C(c1ccccc1)c1ccc(NC(=O)c2ccccc2C(=O)O)cc1 | inactive | – | – | – |
| O=C(O)c1ccc(NCc2ccc3c(c2)OCO3)cc1 | – | 50 | 24.6 | – |
| O=C(O)CCCN1C(=O)/C(=C\c2ccc(F)cc2)SC1=S | – | 26 | 22.6 | – |
| O=C(O)c1ccc(NC(=O)c2ccc(C(=O)c3ccccc3)cc2)cc1 | – | 56 | 16.1 | – |
| O=C(O)CCCCCN1C(=O)/C(=C\c2cccs2)SC1=S | – | 59 | 7.6 | EC50 [6]: > 30 µM; EC50 [7]: > 10 µM; EC50 [8]: 7.8 µM; EC50 [9]: 3.2 µM; EC50 [10]: > 30 µM; EC50 [11]: 6.6 µM |
| O=C(O)CCCN1C(=O)/C(=C\c2ccc3c(c2)OCO3)SC1=S | Active | – | – | – |
| O=C(O)CCCN1C(=O)/C(=C\c2cccs2)SC1=S | – | 43 | 19 | – |
| O=C(O)CCCN1C(=O)/C(=C\c2ccco2)SC1=S | – | 44 | 16.8 | – |
| COc1ccc(CNC(=O)/C=C\c2ccc([N+](=O)[O-])cc2)cc1 | inactive | – | – | – |

Further lines, with some results ahead:

| Activity [4] | Activity [5] [%] | EC50 [4] [µM] | Structure (SMILES) | other results |
| --- | --- | --- | --- | --- |
| – | 41 | 16.7 | COC(=O)CSc1nnc(SCc2ccccc2)s1 | – |
| – | 49 | 14.5 | C=CCOc1ccc(CNc2cccc(C(=O)O)c2)cc1 | – |
| inactive | – | – | O=C(Nc1ccc(OCc2ccccc2)cc1)c1cccc([N+](=O)[O-])c1 | – |
| – | 100 | 3.6 | O=C(O)CSc1nnc(SCc2cccc3ccccc23)s1 | EC50 [6]: ≥ 100 µM; EC50 [7]: ≥ 100 µM; EC50 [8]: 4.3 µM; EC50 [9]: 0.97 µM; EC50 [10]: ≥ 100 µM; EC50 [11]: 1.8 µM |
| inactive | – | – | COc1ccc(CNC(=O)[C@H](C)c2ccc([N+](=O)[O-])cc2)cc1 | – |
| inactive | – | – | O=C(O)CCN1C(=O)/C(=C\c2c[nH]c3ccccc23)SC1=S | – |
| – | 100 | 12.2 | O=C(O)CCCCCN1C(=O)/C(=C\c2cccc3ccccc23)SC1=S | – |
| inactive | – | – | O=C(O)CCN1C(=O)/C(=C\c2ccncc2)SC1=S | – |
| inactive | – | – | O=C(O)CCN1C(=O)/C(=C\c2cccc3ccccc23)SC1=S | – |
| – | 52 | 8.2 | O=C(O)c1cccc(NCc2cccc(OCc3ccccc3)c2)c1 | – |
| – | 40 | 15.1 | COc1ccc(CSc2nnc(SCc3ccc(C(=O)O)cc3)s2)cc1 | – |
